Molecules are shown by their SMILES.

In assay [1] the test system is A549. In words: Antiproliferative activity against human A549 cells at 10 uM after 72 hrs by MTS assay. Format: functional. On the technique in general: Tetrazolium dyes change colour on reduction, which living cells bring about.
In assay [2] the test system is U-251. Nature of the assay: Antiproliferative activity against human U251 cells at 10 uM after 72 hrs by MTS assay. Format: functional. A digest of the protocol: (§1)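 Single-concentration screen. Cells at 4 × 10^4 cells/ml, seeded and incubated overnight, then given 10 µM compound in DMSO for 72 h (37 °C, 5% CO2), with DMSO-only controls. MTS added for 4 h and A490 read. Percent inhibition = (1 − OD490 treated/OD490 control) × 100, from triplicate experiments.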

Assay [3] can be described thus: Antiproliferative activity against human SGC7901 cells at 10 uM after 72 hrs by MTS assay. Format: functional, SGC-7901.
Assay [4] has as its system NCI-H1975. Nature of the assay: Antiproliferative activity against human NCI-H1975 cells at 10 uM after 72 hrs by MTS assay. Type of assay: functional. In short, it runs like this:
as §1

Assay [5] can be described thus: Antiproliferative activity against human HCC827 cells at 10 uM after 72 hrs by MTS assay. Type of assay: functional.
Assay [6] in a line: Antiproliferative activity against human SKBR3 cells at 10 uM after 72 hrs by MTS assay. Format: functional, SK-BR-3. A digest of the protocol: as §1
A short description of assay [7]: Antiproliferative activity against human H460 cells at 10 uM after 72 hrs by MTS assay. Type of assay: functional, NCI-H460.
A short description of assay [8]: Antiproliferative activity against human PM8910 cells at 10 uM after 72 hrs by MTS assay. Format: functional.
A short description of assay [9]: Antiproliferative activity against human Bel7402 cells at 10 uM after 72 hrs by MTS assay. Type of assay: functional, Bel-7402.

Take `CCOC(=O)c1ccc(/N=C2\C(=O)Nc3ccc(Cl)cc32)c(Nc2cc(OC)cc(OC)c2)c1`: the Activity in [1] came out at 32.9%; in assay [2], 7.98%; in assay [3], 64.74%; in [4], 65.83%; in assay [5], 41.43%; in assay [6], 41.17%. Also, the Activity in assay [7] came to 57.08%; in assay [8], 42.24%; in assay [9], 28.63%.

Turning to `Cn1cc(/C=C2/C(=O)Nc3ncccc32)c2ccccc21`, the Activity in [1] was 11.36%; in assay [2], -0.65%; in assay [3], 22.39%; in assay [4] it was 38.04%; in [5] it was 37.21%; in assay [6], 8.29%. Moreover, the Activity in assay [7] amounted to 19.17%; in assay [8] it was 22.23%; in [9] it was 24.47%.

In the case of `CCOC(=O)c1ccc(/N=C2\C(=O)Nc3ccc(Cl)cc32)c(N2CCOCC2)n1`, the Activity is 24.53% in [1]; 7.69% in assay [2]; 2.89% in [3]; 34.78% in [4]; 18.58% in assay [5]; 14.58% in assay [6]. Further, the figures for the Activity in assay [7], in assay [8] and in [9] were 14.19%, 21.97% and 8.58%, respectively.

`O=C1Nc2ncccc2/C1=C/c1ccc(N2CCN(C(=O)CCCl)CC2)cc1`: the Activity in assay [1] is 5.2%; in assay [2], -2.81%; in assay [3], 5.55%; in assay [4], 17.66%; in [5], 13.18%; in [6], 10.56%. In addition, the figures for the Activity in [7], in assay [8] and in assay [9] were 7.98%, 14.97% and 12.01%, respectively.

As to `O=C1Nc2ncccc2/C1=C/c1ccc(N2CCOCC2)cc1`, the Activity in [1] is reported as 12.18%; in assay [2] it was -3.95%; in assay [3], 21.38%; in assay [4] it was 9.21%; in [5], 10.19%; in [6] it was 2.52%. The Activity in [7] is given as 32.46%; in [8], -1.48%; in [9], 9.16%.

For `O=C1Nc2ccc(Cl)cc2/C1=N/c1ccc2cc[nH]c2c1`, the Activity is 10.2% in assay [1]; -5.47% in [2]; -0.27% in assay [3]; 47.6% in assay [4]; 24.95% in assay [5]; 14.03% in [6]. The figures for the Activity in assay [7], in assay [8] and in assay [9] were 17.08%, 11.93% and 5.59%, respectively.

For `O=C1Nc2ccc(Cl)cc2/C1=N/c1ccc2[nH]ccc2c1`, the Activity in assay [1] was -10.32%; in assay [2] it was 26.95%; in assay [3], 12.49%; in assay [4], 21.92%; in assay [5], 20.17%; in assay [6], 11.83%. In addition, the values for the Activity in assay [7], in assay [8] and in assay [9] were 9.99%, 10.94% and 13.44%, respectively.

On to `O=CN1CCN(c2ccc(/C=C3\C(=O)Nc4ncccc43)cc2)CC1`, for which the Activity was 0.14% in assay [1]; -12.2% in assay [2]; 9.66% in assay [3]; 23.51% in assay [4]; 14.61% in assay [5]; 7.8% in assay [6]. Also, the Activity in [7] amounted to 13.68%; in assay [8] it was 10.13%; in assay [9], 15.45%.

Regarding `O=C1Nc2ccccc2/C1=C/c1ccc(N2CCOCC2)cc1`, the Activity stood at 37.09% in assay [1]; 1.92% in assay [2]; 17.89% in [3]; 28.96% in assay [4]; 34.26% in assay [5]; 11.93% in [6]. Also, the Activity in assay [7] is given as 26.56%; in [8], 14.19%; in assay [9], 23.53%.

In the case of `O=C1Nc2ncccc2/C1=C/c1ccc(N2CCN(C(=O)c3ccccc3)CC2)cc1`, the Activity in [1] amounted to 10.59%; in assay [2], 3.44%; in assay [3], 15.99%; in assay [4], 35.62%; in assay [5] it was 21.77%; in [6], 9.07%. The Activity was determined as 17.24% in assay [7], 13.74% in assay [8] and 17.58% in [9].

These data come from ChEMBL document CHEMBL3352626, “Synthesis and biological evaluation of novel oxindole-based RTK inhibitors as anti-cancer agents” (Bioorg Med Chem, 2014).
